Data from ChEMBL document CHEMBL1159125, “Novel 3-aminopyrazole inhibitors of MK-2 discovered by scaffold hopping strategy” (Bioorg Med Chem Lett, 2010).
The source made the active and inactive calls. The rule behind the calls is not given here.

How the values were obtained:
[1] = Permeability from apical to basolateral side in human Caco-2 cells; format: ADME, cell-based
[2] = molecular target: Cyclin-dependent kinase 2 (Homo sapiens, UniProt P24941); assay: Inhibition of CDK2
[3] = molecular target: Mitogen-activated protein kinase 8 (Homo sapiens, UniProt P45983); assay: Inhibition of JNK1
Chain of Mitogen-activated protein kinase 8 (P45983 whole entry): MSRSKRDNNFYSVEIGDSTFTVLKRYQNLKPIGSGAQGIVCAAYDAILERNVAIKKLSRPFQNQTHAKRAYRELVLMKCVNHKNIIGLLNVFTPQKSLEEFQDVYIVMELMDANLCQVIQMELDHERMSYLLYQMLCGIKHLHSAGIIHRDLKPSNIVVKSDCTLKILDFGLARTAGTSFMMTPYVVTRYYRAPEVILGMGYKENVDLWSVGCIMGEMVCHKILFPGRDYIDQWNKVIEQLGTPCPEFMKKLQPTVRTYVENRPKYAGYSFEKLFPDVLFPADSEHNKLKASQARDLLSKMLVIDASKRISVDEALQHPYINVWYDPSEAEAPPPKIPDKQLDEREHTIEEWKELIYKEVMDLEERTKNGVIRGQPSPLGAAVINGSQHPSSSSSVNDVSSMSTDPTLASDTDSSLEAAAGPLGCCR

[4] = molecular target: Mitogen-activated protein kinase 9 (Homo sapiens, UniProt P45984); assay: Inhibition of JNK2
Chain of Mitogen-activated protein kinase 9 (P45984 whole entry): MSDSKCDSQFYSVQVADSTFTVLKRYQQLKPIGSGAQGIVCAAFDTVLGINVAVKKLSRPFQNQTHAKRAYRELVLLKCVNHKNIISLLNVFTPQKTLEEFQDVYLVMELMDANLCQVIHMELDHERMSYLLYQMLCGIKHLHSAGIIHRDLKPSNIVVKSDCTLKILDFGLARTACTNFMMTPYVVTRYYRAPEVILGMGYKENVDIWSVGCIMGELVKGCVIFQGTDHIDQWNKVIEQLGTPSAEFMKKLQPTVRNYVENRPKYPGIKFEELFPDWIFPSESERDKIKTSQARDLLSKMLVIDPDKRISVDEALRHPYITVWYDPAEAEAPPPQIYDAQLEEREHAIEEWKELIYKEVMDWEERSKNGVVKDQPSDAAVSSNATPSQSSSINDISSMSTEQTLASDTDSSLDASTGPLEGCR

[5] = molecular target: Mitogen-activated protein kinase 14 (Homo sapiens, UniProt Q16539); assay: Inhibition of p38alpha
Chain of Mitogen-activated protein kinase 14 (Q16539 whole entry): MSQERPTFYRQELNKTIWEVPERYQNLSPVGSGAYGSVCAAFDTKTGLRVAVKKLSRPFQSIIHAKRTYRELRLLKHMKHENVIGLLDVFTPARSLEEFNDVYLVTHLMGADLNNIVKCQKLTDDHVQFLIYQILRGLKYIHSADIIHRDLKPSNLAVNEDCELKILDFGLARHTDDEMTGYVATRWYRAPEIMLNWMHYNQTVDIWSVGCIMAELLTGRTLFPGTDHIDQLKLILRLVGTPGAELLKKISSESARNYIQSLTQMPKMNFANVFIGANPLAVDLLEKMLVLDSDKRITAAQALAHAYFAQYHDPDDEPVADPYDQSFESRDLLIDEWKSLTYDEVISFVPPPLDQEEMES

[6] = test system: THP-1; assay: Cytotoxicity against human THP1 cells; format: cell-based
[7] = test system: Mus musculus; assay: Antiinflammatory activity in OF1 mouse assessed as inhibition of LPS-induced TNFalpha release at 100 mg/kg, po administered 1 hr prior to LPS challenge; format: functional
Summary of the method: (§1)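 Female OF1 mice, 8 weeks old, given compound orally; LPS (20 mg/kg) injected 1 h later. Blood withdrawn 1 h after LPS. Plasma mouse TNFα measured by ELISA; inhibition reported as percent.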

[8] = test system: Mus musculus; assay: Antiinflammatory activity in OF1 mouse assessed as inhibition of LPS-induced TNFalpha release at 30 mg/kg, po administered 1 hr prior to LPS challenge measured by ELISA; format: functional, organism-based; design: dose 30 mg/kg; summary of the method: as §1
[9] = Aqueous solubility at pH 1 to 6.8; format: physicochemical; conditions: aqueous medium
[10] = test system: Mus musculus; assay: Antiinflammatory activity in po dosed OF1 mouse assessed as inhibition of LPS-induced TNFalpha release administered 1 hr prior to LPS challenge measured by ELISA; format: functional; summary of the method: as §1
[11] = test system: Mus musculus; assay: Antiinflammatory activity in po dosed OF1 mouse assessed as inhibition of LPS-induced TNFalpha release administered 4 hr prior to LPS challenge measured by ELISA; format: functional; design: scale not given: the % may be the effect or the level left
[12] = test system: Mus musculus; assay: Antiinflammatory activity in po dosed OF1 mouse assessed as inhibition of LPS-induced TNFalpha release administered 6 hr prior to LPS challenge measured by ELISA; format: functional; design: scale not given: the % may be the effect or the level left
[13] = Drug level in OF1 mouse blood at 100 mg/kg, po after 1 hr; format: ADME, organism-based, OF; design: dose 100 mg/kg, route oral; conditions: read-out: Drug uptake
Summary of the method: (§2)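 Female OF1 mice, 8 weeks old, dosed orally, then LPS (20 mg/kg) injected 1 h later. Blood taken 1 h after LPS, and compound blood levels quantified by LC–MS/MS.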

[14] = Drug level in po dosed OF1 mouse blood after 1 hr; format: ADME, organism-based, OF; conditions: read-out: Drug uptake; summary of the method: as §2
[15] = Drug level in po dosed OF1 mouse blood after 4 hr; format: ADME, organism-based, OF; conditions: read-out: Drug uptake
[16] = Drug level in po dosed OF1 mouse blood after 6 hr; format: ADME, organism-based, OF; conditions: read-out: Drug uptake
[17] = Drug level in OF1 mouse blood at 30 mg/kg, po after 1 hr; format: ADME, organism-based, OF; design: dose 30 mg/kg, route oral; conditions: read-out: Drug uptake; summary of the method: as §2

Papp A→B [1] [×10⁻⁶ cm/s] | IC50 [2] [µM] | IC50 [3] [µM] | IC50 [4] [µM] | IC50 [5] [µM] | solubility [9] [µg/mL] | concentration at 1 h [13] [µM] | concentration at 1 h [14] [µM] | concentration at 4 h [15] [µM] | concentration at 6 h [16] [µM] | concentration at 1 h [17] [µM] | SMILES | IC50 [6] [µM] | inhibition in vivo at 100 mg/kg [7] [%] | Activity [8] | inhibition (INH) [10] [%] | Activity [11] [%] | Activity [12] [%]
48.3 | – | – | – | – | – | – | – | – | – | – | COc1ccc(-n2cc(-c3ccc4c(c3)C(=O)NCC4)c(N)n2)cc1 | – | – | – | – | – | –
– | > 10 | > 10 | > 10 | > 10 | < 2 | 17.4 | 14.1 | 6.8 | 25.8 | 1.7 | Nc1nn(-c2cccc(-c3ccc4cc[nH]c4c3)c2)cc1-c1ccc2c(c1)CCNC2=O | > 20 | 68 | inactive | 66 | 23 | 67
